92 compounds from PubChem BioAssay AID489030 (Sanford-Burnham Center for Chemical Genomics, 2010) can be followed below.

Structures are written as SMILES. Screen size: about 330,000 compounds; about 2,400 (0.73%) were called active. Rule for the calls: active = inhibition of at least 40% at 20 µM; inactive = the rest. The sample as a whole holds a higher share of actives than the screen did.

The target of this experiment is Apoptotic protease-activating factor 1 (Homo sapiens) (UniProt O14727). Briefly: inhibitors of human Apaf-1 apoptosome, primary screen, biochemical, DEVD-Rh110 fluorescence, uHTS (AID 489030).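 Note: plate controls were DMSO wells for no effect and DEVD-CHO caspase inhibitor wells for full effect.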 The note with it: reconstituted apoptosome caspase-3 activity, at 20 µM, active compounds read high. The gist of the method: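 Material: reconstituted apoptosome with Apaf-1, cytochrome c, caspase-9, procaspase-3, dATP. Technique: Rh110 fluorescence intensity. Buffer or medium: pH 7.5 Hepes buffer with CHAPS, BSA, DTT. Times: 30 min plus 50 min, RT.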
Apoptotic protease-activating factor 1 (Homo sapiens), sequence (O14727 whole entry, looked up): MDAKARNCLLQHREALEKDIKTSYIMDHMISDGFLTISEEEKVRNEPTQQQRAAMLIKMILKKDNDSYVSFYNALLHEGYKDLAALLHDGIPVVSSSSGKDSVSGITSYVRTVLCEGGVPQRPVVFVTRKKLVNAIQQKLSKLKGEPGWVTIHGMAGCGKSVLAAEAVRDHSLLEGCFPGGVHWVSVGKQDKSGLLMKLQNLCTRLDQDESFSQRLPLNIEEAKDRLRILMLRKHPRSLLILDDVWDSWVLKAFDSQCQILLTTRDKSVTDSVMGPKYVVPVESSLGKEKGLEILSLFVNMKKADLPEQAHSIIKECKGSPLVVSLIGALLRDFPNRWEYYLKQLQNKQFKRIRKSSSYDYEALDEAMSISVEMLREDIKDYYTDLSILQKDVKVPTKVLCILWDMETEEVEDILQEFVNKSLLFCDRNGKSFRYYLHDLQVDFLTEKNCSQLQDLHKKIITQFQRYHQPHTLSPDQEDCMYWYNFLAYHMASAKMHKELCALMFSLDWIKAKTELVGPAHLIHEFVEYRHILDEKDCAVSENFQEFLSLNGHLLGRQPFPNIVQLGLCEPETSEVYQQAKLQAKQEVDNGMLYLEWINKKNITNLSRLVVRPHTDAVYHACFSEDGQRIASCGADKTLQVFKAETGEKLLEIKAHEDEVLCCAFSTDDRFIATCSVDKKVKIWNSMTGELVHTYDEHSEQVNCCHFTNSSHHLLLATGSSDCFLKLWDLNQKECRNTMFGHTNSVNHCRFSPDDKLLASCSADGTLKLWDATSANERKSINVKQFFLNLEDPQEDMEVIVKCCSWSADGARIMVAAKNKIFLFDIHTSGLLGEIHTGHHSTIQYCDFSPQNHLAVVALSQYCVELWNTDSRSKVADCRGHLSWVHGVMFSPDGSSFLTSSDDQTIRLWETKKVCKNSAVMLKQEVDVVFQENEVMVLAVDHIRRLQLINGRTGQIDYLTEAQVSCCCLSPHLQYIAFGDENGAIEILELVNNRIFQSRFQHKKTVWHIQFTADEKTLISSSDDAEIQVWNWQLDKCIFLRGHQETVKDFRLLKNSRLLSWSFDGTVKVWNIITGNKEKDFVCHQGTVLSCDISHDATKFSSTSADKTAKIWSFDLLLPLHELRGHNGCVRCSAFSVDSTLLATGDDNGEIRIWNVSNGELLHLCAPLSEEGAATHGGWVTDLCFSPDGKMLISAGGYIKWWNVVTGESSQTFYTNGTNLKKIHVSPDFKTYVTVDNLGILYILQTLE
Turning to `COc1ccc(Cn2cccc(NC(=O)Nc3ccc(C#N)cc3)c2=O)cc1`, the inhibition is -0.047% (inactive).
In the case of `CC(C)=CC(=O)Nc1nnc(-c2ccc(F)cc2)s1` it was 0.969% (inactive).
For the compound `O=C(c1snnc1-c1ccccc1)N1CCOCC1`, the inhibition was -11.7% (inactive).
Regarding `CC(C)c1ccc2oc(=O)cc(CN3CCN(Cc4ccccc4)CC3)c2c1`, the inhibition is 19.2% (inactive).
As to `COc1cc(OC)cc(C(=O)OCC(=O)Nc2sccc2C(N)=O)c1`, the inhibition is -0.564% (inactive).
As to `O=C(NCc1ccccn1)c1ccc2nc(-c3ccco3)c(-c3ccco3)nc2c1`, the inhibition is 60.6% (active).
In the case of `CCc1nc(C)ccc1OCC(=O)N(CC)CC` it was -18.1% (inactive); in that of `CCN1C(=NCC(C)C)N[C@@H](CCc2ccccc2)[C@H](C(=O)NCC(C)C)[C@H]1C`, 4.1% (inactive); in that of `NC(=O)c1ccc(-c2csnn2)cc1`, -3.94% (inactive).
For `CC(Oc1ccc(Cl)cc1)c1ccnn1S(C)(=O)=O` (configuration not stated) the value was 0.147% (inactive); for `Cc1ccc2c(c1)C1CN(C)CCC1N2S(=O)(=O)c1cccc(F)c1` (configuration not stated), 1.11% (inactive); for `COc1ccc(N2CCN(C(=O)c3cn(C)c4ccc(S(=O)(=O)N5CCOCC5)cc4c3=O)CC2)cc1`, -4.77% (inactive).
In the case of `CC(=O)Nc1ccc(Nc2cc(C)nc(Nc3ccc(NC(C)=O)cc3)n2)cc1` it was 46.2% (active); in that of `N#CCc1c(C#N)c(N)nc(N2CCCC2)c1C#N`, -2.29% (inactive).
`Nc1nnnn1/N=C/c1cccc(Br)c1`: the inhibition was 8.14% (inactive).
In the case of `COC(=O)c1ccc(S(=O)(=O)N2CCC(c3nc4ccccc4o3)CC2)cc1`, the inhibition was -25.7% (inactive).
For `C#CCOCCOCCOCCNc1nc(N2CCN(C(=O)[C@H](CCC(=O)O)n3cc(C(N)CO)nn3)CC2)nc(N2CCN(C(=O)[C@H](CCCCN)n3cc(C(N)CC(C)C)nn3)CC2)n1` (some centres not stated) the value was 2.63% (inactive); for `COC(=O)Cc1csc(/N=C/c2c(O)n(-c3cccc(C(F)(F)F)c3)c(=O)c3ccccc23)n1`, -1.6% (inactive); for `CCc1ccc(/C=N/NC(=O)c2nnn(-c3nonc3N)c2CN2CCc3ccccc32)cc1`, 8.04% (inactive).
In the case of `CCOC(=O)c1ccc(Nc2cc3ccccc3c(=O)[nH]2)cc1` it was 92.5% (active).
As for `COc1ccc(CCN2CC(C(=O)NCCN3CCNC3=O)CCC2=O)cc1` (configuration not stated), the inhibition is 0.96% (inactive).
In the case of `CCOC(=O)N1CCC(NC(=O)Cc2cn(C)c3ccccc23)CC1` it was 3.3% (inactive); in that of `CCOC(=O)C1CCN(S(=O)(=O)c2c(C)noc2C)CC1`, 1.33% (inactive).
Take `CC(=O)c1ccc(S(=O)(=O)Nc2ccc(C(=O)NCC(c3ccccc3)N(C)C)cc2)cc1` (configuration not stated): the inhibition is -18.1% (inactive).
In the case of `N#Cc1c(N2CCCCC2)nc(N)c2c(N)nc(SCC(=O)O)cc12` it was 96% (active); in that of `CCCCN1C(N)=NC[C@@H]1Cc1ccccc1`, 13.2% (inactive).
`COc1ccc(C2=NOC3(CC(=O)N(c4ccc(Cl)cc4)C3=O)C2)c(OC)c1` (configuration not stated): the inhibition is 5.23% (inactive).
For `COc1ccc(N(CCC(=O)NCCc2ccccc2)S(=O)(=O)c2ccc(C)cc2C)cc1` the value was 54.9% (active); for `CCOC(=O)N1CCN(C(=O)COCc2cc(-c3ccc4c(c3)OCO4)on2)CC1`, 15.6% (inactive); for `CC(=O)c1c(C)[nH]c(C(=O)COC(=O)CCOc2ccc(C)cc2)c1C`, 9.54% (inactive).
In the case of `CC(NC(=O)c1ccccc1SCC(=O)N1CCCC1)c1ccccc1` (configuration not stated) it was 41.6% (active); in that of `COc1ccccc1N1CCN(C(=O)CSc2ncnc3c2cnn3-c2ccc(C)c(C)c2)CC1`, -2.97% (inactive).
In the case of `CCN1C(=S)N[C@@H](CCc2ccccc2)[C@H](C(=O)OC)[C@H]1C` it was -4.74% (inactive); in that of `CCCCCCCCCCOC(=O)Cn1c(COc2cccc(OC)c2)[n+](C)c2ccccc21`, 65.3% (active); in that of `O=C(Nc1ccccc1C(=O)O)c1cc(S(=O)(=O)N2CCCCC2)cs1`, -2.29% (inactive).
Regarding `CN(C)c1ccnc(Oc2ccc(F)cc2)c1C#N`, the inhibition is -5.43% (inactive).
With `COc1ccc(C(=O)NNc2cc(C)nc(NNC(=O)c3ccc(OC)cc3)n2)cc1`, the inhibition is 8.09% (inactive).
For `Clc1ccc(C2=CSC3=Nc4cccc5cccc(c45)N23)cc1`, the inhibition is 90% (active).
In the case of `CCN1C(=O)N[C@@H](CCc2ccccc2)C(C(=O)OC)=C1C` it was 17.6% (inactive).
On to `O=C(CO/N=C/c1ccccc1OC(F)F)NC1CCCC1`, for which the inhibition is 0.277% (inactive).
With `COc1ccc(CCNC(=O)CN(c2ccccc2)S(C)(=O)=O)cc1`, the inhibition was 4.78% (inactive).
For `CCCCCCc1cc2cc(-c3nnc(-c4ccccc4)o3)c(=O)oc2cc1O` the value was 67.8% (active).
For `Oc1ccc(N=Cc2c(O)ccc3ccccc23)cc1` the value was 87.2% (active).
For `COc1ccc(-c2sc3ccccc3c2-c2ccc(OCCN3CCOCC3)cc2)cc1` the value was 15.7% (inactive); for `Cc1ccc(NC(=O)C(C)c2cccc(C(=O)c3ccccc3)c2)cc1` (configuration not stated), -10.9% (inactive).
For `CCN(CC(=O)NCc1cccs1)C(=O)c1cccc(S(=O)(=O)Nc2ccccc2OC)c1`, the inhibition was 60.2% (active).
In the case of `COC(=O)CCCCCN1C(=O)NC(c2ccc(-c3ccccc3)cc2)C(C(=O)OCc2ccccc2)=C1C` (configuration not stated) it was 19.3% (inactive); in that of `O=C(Nc1ccccc1Cl)NC1(C(=O)N2CCOCC2)CCCCC1`, -1.88% (inactive); in that of `Cc1nn(C)c(C)c1NS(=O)(=O)c1ccc(OC(F)(F)F)cc1`, -0.237% (inactive).
As to `CC1CN(C(=S)Nc2cccc(F)c2)CC(C)O1` (configuration not stated), the inhibition was -7.38% (inactive).
Consider `Cc1cc(C)c(C(N)=O)c(Cl)n1`, for which the inhibition was -5.56% (inactive).
As for `CCc1nnc(SCc2cccc(F)c2)nc1CC`, the inhibition is 14.3% (inactive).
For `COc1ccc(C2/C(=C(/O)c3ccccc3)C(=O)C(=O)N2C)c(OC)c1` (configuration not stated), the inhibition was 2.34% (inactive).
Turning to `O=c1cc(CN2CCN(S(=O)(=O)/C=C/c3ccccc3)CC2)c2ccc(O)cc2o1`, the inhibition is 21.6% (inactive).
Consider `COc1ccccc1C1C(C#N)=C(N)Oc2c1c(-c1ccccc1)nn2-c1ccccc1` (configuration not stated), for which the inhibition was 42.2% (active).
In the case of `Cc1ccc(C(C)C)c(OCc2nnc(SCC(=O)Nc3nccs3)n2C)c1` it was 11.4% (inactive); in that of `CN1CCN(CCCNC(=O)c2ccc(/C=C3\Oc4ccccc4N(Cc4ccc(Cl)cc4)C3=O)cc2)CC1`, 56.6% (active); in that of `CCOc1cc(NC(=S)NCCCN(C)C)c(OCC)cc1NC(=O)C1CC1`, -14.8% (inactive).
In the case of `CC1=C(C(=O)OC(C)(C)C)C(c2ccc(Br)cc2)NC(=O)N1CCCC(=O)O` (configuration not stated) it was -6.71% (inactive).
With `OCCNc1nc(Nc2ccc(Cl)c(Cl)c2)nc2ccccc12`, the inhibition was 24.2% (inactive).
Consider `CC1=NN(c2ccc(Cl)c(C(=O)O)c2)C(=O)/C1=C/c1ccc(-c2ccccc2[N+](=O)[O-])o1`, for which the inhibition is 42.9% (active).
Consider `Cn1c(=O)c2c(nc(N3CCOCC3)n2CCNC2=NCCC2)n(C)c1=O`, for which the inhibition is 9.61% (inactive).
In the case of `COc1ccccc1-c1sc2ccccc2c1-c1ccc(C(C)=O)cc1` it was 21.9% (inactive); in that of `COCCNC(=O)Nc1ccc2nc(-c3ccco3)c(-c3ccco3)nc2c1`, 64.8% (active); in that of `CC(=O)N1N=C(c2ccncc2)OC1(Cc1ccccc1)Cc1ccccc1`, 3.9% (inactive).
As to `O=C(O)COCC(=O)NCc1csc2ccc(Cl)cc12`, the inhibition is -14.6% (inactive).
Take `C=CCNc1nc(N)c(C(=C(C#N)C#N)c2ccccc2)s1`: the inhibition is 10.1% (inactive).
For `O=C(NC1CCCC1)C(c1c(F)cccc1Cl)N(C(=O)c1csnn1)C1CC1` (configuration not stated) the value was 6.38% (inactive).
On to `Cc1noc(C)c1S(=O)(=O)N(C)C[C@H]1Oc2ccc(NC(=O)C3CCCCC3)cc2C(=O)N([C@H](C)CO)C[C@@H]1C`, for which the inhibition was 1.34% (inactive).
`O=S(=O)(Nc1ccc(O)c2ccccc12)c1ccc(OC(F)(F)F)cc1`: the inhibition is 60.9% (active).
In the case of `CC(=O)c1ccc(NC(=O)CSc2nc3ccccc3c(=O)n2CCCN2CCOCC2)cc1` it was 2.62% (inactive).
Turning to `O=C1CCCCC1C(=O)c1ccccc1` (configuration not stated), the inhibition was -20% (inactive).
For `O=C(NCc1ccccc1Cl)C1CCN(c2ncnc3c2nc2n3CCCCC2)CC1` the value was -6.54% (inactive); for `CCCCn1c(N)c(N(CCC(C)C)C(=O)c2ccc([N+](=O)[O-])o2)c(=O)[nH]c1=O`, 5.92% (inactive); for `CN1C(=O)/C(=C/c2ccco2)SC1=Nc1cccc(C(=O)O)c1`, 20% (inactive).
In the case of `O=c1ccc2cc(S(=O)(=O)NCCCc3ccccc3)ccc2[nH]1` it was 0.38% (inactive); in that of `O=[N+]([O-])c1ccc(N(CCO)Cc2ccccc2)c([N+](=O)[O-])c1`, 5.52% (inactive); in that of `Cc1cc(C)c(NC(=S)N2CCCC2C(=O)O)c(C)c1` (configuration not stated), -0.801% (inactive).
In the case of `Cc1ccc2c(c1)C1CN(C)CCC1N2S(=O)(=O)c1ccc(Oc2ccc([N+](=O)[O-])cc2)cc1` (configuration not stated) it was 59.9% (active); in that of `COC(=O)CN1C(C)=Nc2ccc(Br)cc2C1c1ccccc1` (configuration not stated), 4.57% (inactive); in that of `CCNC(=O)COC(=O)CCNC(=O)c1cccc(C)c1`, -4.69% (inactive).
Regarding `CC(=O)Nc1ccc(OCCC[n+]2cccc(C(=O)[O-])c2)cc1`, the inhibition is 0.989% (inactive).
For `O=C(O)c1ccc(NC(=O)c2ccc(COc3ccc(Cl)cc3)o2)cc1` the value was 3.81% (inactive).
Consider `COc1ccc(-n2nc(C(=O)Nc3cc(OC)c(OC)c(OC)c3)c3ccccc3c2=O)c(OC)c1`, for which the inhibition was 28.5% (inactive).
As to `O=S(=O)(c1cccc(C(F)(F)F)c1)N1CCN(c2cnccn2)CC1`, the inhibition was -23.4% (inactive).
For `O=C(O/N=C(/c1ccccc1)c1ccncc1)c1ccccc1[N+](=O)[O-]`, the inhibition was -9.34% (inactive).
As to `Cc1nn2c(NCCN(C)C)c3c(nc2c1-c1ccccc1)CCC3`, the inhibition is 1.66% (inactive).
In the case of `COc1cccc(NC(=O)CSc2nccn(-c3ccc4c(c3)OCCO4)c2=O)c1` it was 5.15% (inactive); in that of `O=C(NCCCNCc1ccccc1)c1ccc(/C=N/O)nc1`, 6.05% (inactive).
In the case of `Cc1nn2cc(-c3ccc(Cl)cc3)cnc2c1Br`, the inhibition is -6.41% (inactive).
As to `O=C1CCNCCN1[C@H](CO)Cc1ccccc1`, the inhibition was -9.83% (inactive).
As to `C=CCC[C@H](Cc1ccc(F)cc1)C(=O)OC[C@@H](NC(=O)[C@@H](CC=C)CC(=O)N[C@H](CO)Cc1ccccc1)C(C)(C)C`, the inhibition is 40.6% (active).
